Measured values: ChEMBL document CHEMBL1124174, “Substituted benzamides. 1. Potential nondopaminergic antagonists of chemotherapy-induced nausea and emesis” (J Med Chem, 1988)
pIC50: −log10 of the molar value.

Assays:
[1] = target: D(2) dopamine receptor (Canis lupus familiaris) (UniProt Q9GJU1); assay: In vivo antagonism activity against dopamine D2 receptor was measured as emesis in dog when administered subcutaneously; format: functional, organism-based
Canis familiaris [2] = assay: In vivo antagonism of cisplatin-induced emesis in dog measured as emetic episodes, twice the dose of 3 mg/kg in 2 dogs; format: functional, Canis lupus familiaris
Outline: (§1)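 Nonfasted mature male or female beagles were dosed sc twice, 30 min before and 120 min after cisplatin (3 mg/kg iv; 3 mg/mL in warm 0.9% saline, used immediately). Emesis was observed up to 5 h; events within 2 min counted as one episode. Results were given as mean emetic episodes and % protection versus a dynamic control (historical and concurrent saline means pooled). t test versus saline.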

D(2) dopamine receptor = D(2) dopamine receptor (Rattus norvegicus, UniProt P61169); assay: In vitro antagonistic activity against Dopamine receptor D2 was evaluated for the inhibition of [3H]spiperone binding
Outline: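 Rat striatal membranes were prepared by differential centrifugation in 50 mM Tris pH 7.4 at 4 °C. Membrane protein (10 mg) was incubated 15 min at 37 °C with 0.1 nM [3H]spiperone and varying competitor concentrations. Buffer: 50 mM Tris HCl pH 7.5, 0.1% ascorbic acid, pargyline, 120 mM NaCl, 5 mM KCl, 2 mM CaCl2, 1 mM MgCl2. (+)-Butaclamol defined nonspecific binding. Bound ligand was collected by filtration and scintillation counted. IC50 by log-logit regression.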

Canis familiaris [3] = assay: In vivo antagonism of cisplatin-induced emesis in dog measured as percentage protection for twice the dose of 3 mg/kg in 2 dogs; format: functional, Canis lupus familiaris; outline: as §1
Mustela putorius furo [4] = assay: In vivo antagonism of cisplatin-induced emesis in ferret measured as emetic episodes, twice the dose of 3 mg/kg and in 3 ferrets; format: functional
Outline: (§2)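 Nonfasted castrated male Fitch ferrets (1–1.5 kg) had jugular catheters implanted ≥48 h earlier under anesthesia. Compounds or saline were given iv twice, 5 min before and 90 min after cisplatin (12 mg/kg iv; 12 mg/mL in warm 0.9% saline). Emesis was observed up to 4 h; events within 1 min counted as one episode. Results were given as mean emetic episodes and % protection versus a pooled historical/concurrent control. t test versus saline.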

Mustela putorius furo [5] = assay: In vivo antagonism of cisplatin-induced emesis in ferret measured as percentage protection for twice the dose of 3 mg/kg and in 3 ferrets; format: functional; outline: as §2
[6] = target: D(2) dopamine receptor (Rattus norvegicus) (UniProt P61169); assay: In vivo antagonism activity against D2 receptor was measured as stereotypy in rat when administered subcutaneously; format: functional, organism-based
Outline: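 Male Long Evans rats (275 g) were dosed sc in dilute aqueous HCl (pH 4.5-5.5) 30 min before apomorphine (1 mg/kg sc).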

[7] = target: D(2) dopamine receptor (Rattus norvegicus) (UniProt P61169); assay: In vivo antagonistic activity against dopamine D2 receptor was measured as catalepsy in rat when administered subcutaneously; format: functional, organism-based
Outline: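 Male Long Evans rats (275 g) received graded sc doses in dilute aqueous HCl (pH 4.5-5.5). They were observed 180 min for catalepsy, scored when the animal stayed stationary ≥15 s on a four-cork template.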

Canis familiaris [8] = assay: In vivo antagonism of cisplatin-induced emesis in dog measured as percentage protection for twice the dose of 0.3 mg/kg in 2 dogs; format: functional, Canis lupus familiaris; outline: as §1
Canis familiaris [9] = assay: Antagonism of cisplatin-induced emesis in dog measured as emetic episodes, twice the dose of 1 mg/kg in 2 dogs.(in vivo); format: functional, Canis lupus familiaris; outline: as §1
Canis familiaris [10] = assay: In vivo antagonism of cisplatin-induced emesis in dog measured as percentage protection for twice the dose of 1 mg/kg in 2 dogs; format: functional, Canis lupus familiaris; outline: as §1
Mustela putorius furo [11] = assay: In vivo antagonism of cisplatin-induced emesis in ferret measured as emetic episodes, twice the dose of 1 mg/kg and in 3 ferrets; format: functional; outline: as §2
Canis familiaris [12] = assay: Antagonism of cisplatin-induced emesis in dog measured as emetic episodes, twice the dose of 0.3 mg/kg in 2 dogs.(in vivo); format: functional, Canis lupus familiaris; outline: as §1
Canis familiaris [13] = assay: In vivo antagonism of cisplatin-induced emesis in dog measured as emetic episodes, twice the dose of 3 mg/kg in 3 dogs; format: functional, Canis lupus familiaris; outline: as §1
Canis familiaris [14] = assay: In vivo antagonism of cisplatin-induced emesis in dog measured as emetic episodes, twice the dose of 1 mg/kg in 2 dogs; format: functional, Canis lupus familiaris; outline: as §1
Mustela putorius furo [15] = assay: In vivo antagonism of cisplatin-induced emesis in ferret measured as percentage protection for twice the dose of 0.3 mg/kg and in 3 ferrets; format: functional; outline: as §2
Mustela putorius furo [16] = assay: In vivo antagonism of cisplatin-induced emesis in ferret measured as emetic episodes, twice the dose of 0. 3 mg/kg and in 3 ferrets; format: functional; outline: as §2
Canis familiaris [17] = assay: In vivo antagonism of cisplatin-induced emesis in dog measured as emetic episodes, twice the dose of 0.3 mg/kg in 2 dogs; format: functional, Canis lupus familiaris; outline: as §1
Mustela putorius furo [18] = assay: in vivo antagonism of cisplatin-induced emesis in ferret measured as emetic episodes, twice the dose of 0.3 mg/kg and in 3 ferrets; format: functional
Outline: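 Nonfasted castrated male Fitch ferrets (1–1.5 kg) carried jugular vein catheters implanted at least 48 h earlier under general anesthesia. Test compound or saline was given iv twice, 5 min before and 90 min after cisplatin (12 mg/kg iv; 12 mg/mL in warm saline). Emesis was watched for 4 h, with events within 1 min counted as one episode. % protection is relative to a pooled historical-plus-concurrent control, with t test versus saline.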

Mustela putorius furo [19] = assay: In vivo antagonism of cisplatin-induced emesis in ferret measured as emetic episodes, twice the dose of 0.3 mg/kg and in 3 ferrets; format: functional; details: in the assay text read “in 2 ferrets” for “in 3 ferrets”; outline: as §2
Mustela putorius furo [20] = assay: In vivo antagonism of cisplatin-induced emesis in ferret measured as percentage protection for twice the dose of 1 mg/kg and in 3 ferrets; format: functional; details: 1 mg/kg; outline: as §2
Mustela putorius furo [21] = assay: In vivo antagonism of cisplatin-induced emesis in ferret measured as percentage protection for twice the dose of 3 mg/kg

D(2) dopamine receptor, sequence (P61169 whole entry): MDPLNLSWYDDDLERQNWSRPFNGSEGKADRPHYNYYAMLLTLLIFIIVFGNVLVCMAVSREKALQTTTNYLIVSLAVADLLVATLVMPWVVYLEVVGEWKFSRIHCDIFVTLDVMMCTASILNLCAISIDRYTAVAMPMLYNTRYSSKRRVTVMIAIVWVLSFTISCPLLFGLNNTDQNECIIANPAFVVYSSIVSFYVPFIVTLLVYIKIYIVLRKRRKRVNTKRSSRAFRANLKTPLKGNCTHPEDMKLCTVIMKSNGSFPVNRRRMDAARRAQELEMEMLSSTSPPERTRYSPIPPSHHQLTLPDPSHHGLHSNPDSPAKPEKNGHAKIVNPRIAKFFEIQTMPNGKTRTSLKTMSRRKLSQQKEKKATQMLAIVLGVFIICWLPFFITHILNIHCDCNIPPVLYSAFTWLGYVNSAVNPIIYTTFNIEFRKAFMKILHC
D(2) dopamine receptor (Rattus norvegicus), sequence (P61169 whole entry): as above
D(2) dopamine receptor (Canis lupus familiaris), sequence (Q9GJU1 whole entry): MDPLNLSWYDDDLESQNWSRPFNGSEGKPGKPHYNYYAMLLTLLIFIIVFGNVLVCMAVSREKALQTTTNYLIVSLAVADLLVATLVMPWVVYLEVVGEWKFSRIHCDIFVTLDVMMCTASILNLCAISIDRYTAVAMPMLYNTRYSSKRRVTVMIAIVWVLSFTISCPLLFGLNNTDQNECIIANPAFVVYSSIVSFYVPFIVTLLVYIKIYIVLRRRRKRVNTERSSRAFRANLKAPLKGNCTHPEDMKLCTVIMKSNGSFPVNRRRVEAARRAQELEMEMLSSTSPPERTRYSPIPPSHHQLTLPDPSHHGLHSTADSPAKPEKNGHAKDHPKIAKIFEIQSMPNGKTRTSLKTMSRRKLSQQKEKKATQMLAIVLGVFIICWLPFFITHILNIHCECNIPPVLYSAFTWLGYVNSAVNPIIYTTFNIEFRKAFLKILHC

SMILES | ED50 [1] [mg/kg] | pIC50 (D(2) dopamine receptor) | Protection (Canis familiaris [3]) [%] | Emetic episodes (Mustela putorius furo [4]) | Protection (Mustela putorius furo [5]) [%] | ED50 [6] [mg/kg] | ED50 [7] [mg/kg] | other results
C=C(C)COc1cc(N)c(Cl)cc1C(=O)NCCN(CC)CC | > 3 | < 6.00 | 68 | 2.3 | 70 | > 40 | > 40 | Emetic episodes (Canis familiaris [2]): 4
CCN(CC)CCNC(=O)c1cc(Cl)c(N)cc1OCCC(C)OC (stereo not given) | > 3 | < 6.00 |  | 1.3 | 82 | > 40 | > 40 | Protection (Canis familiaris [8]): 28%; Emetic episodes (Canis familiaris [9]): 1.5; Protection (Canis familiaris [10]): 88%; Emetic episodes (Mustela putorius furo [11]): 4.3; Protection (Mustela putorius furo [11]): 42%; Emetic episodes (Canis familiaris [12]): 8.5
CCN(CC)CCNC(=O)c1cc(Cl)c(N)cc1OCC(=O)c1ccccc1 | > 3 | < 6.00 | 88 | 0 | 100 | > 40 | > 40 | Emetic episodes (Canis familiaris [2]): 1.5
CCN(CC)CCNC(=O)c1cc(Cl)c(N)cc1OCC#N | > 3 | < 6.00 | 63 | 0.7 | 90 | > 40 | > 40 | Emetic episodes (Canis familiaris [13]): 4.7
CCN(CC)CCNC(=O)c1cc(Cl)c(N)cc1OCC(OC)OC | > 3 | < 6.00 |  | 1.3 | 82 | > 40 | > 40 | Emetic episodes (Canis familiaris [14]): 1.5; Protection (Canis familiaris [10]): 88%; Protection (Mustela putorius furo [15]): 0%; Emetic episodes (Mustela putorius furo [16]): 6.7
CCN(CC)CCNC(=O)c1cc(Cl)c(N)cc1OC[C@@H](C)O (stereo in doubt; 8e) |  | < 6.00 |  |  |  |  |  | Protection (Canis familiaris [8]; 0.3 mg/kg): 45%; Emetic episodes (Canis familiaris [17]; 0.3 mg/kg): 6.5; Emetic episodes (Canis familiaris [14]; 1 mg/kg): 1; Protection (Canis familiaris [10]; 1 mg/kg): 92%; Emetic episodes (Mustela putorius furo [18]): 6; Protection (Mustela putorius furo [19]): 18%; Emetic episodes (Mustela putorius furo [11]; 1 mg/kg): 2; Protection (Mustela putorius furo [20]): 73%
CCN(CC)CCN1C(=O)c2cc(Cl)c(NC=O)cc2OC(C)=C1C | > 3 | < 6.00 |  | 0 | 100 | > 40 | > 40 | Protection (Canis familiaris [8]): 25%; Emetic episodes (Canis familiaris [17]): 9.5; Emetic episodes (Mustela putorius furo [16]): 4.7; Protection (Mustela putorius furo [21]): 32%
